The source of these data is ChEMBL document CHEMBL2311485, “Chemical and microbial semi-synthesis of tetrahydroprotoberberines as inhibitors on tissue factor procoagulant activity” (Bioorg Med Chem, 2013).

For this assay, the target named is Tissue factor (Homo sapiens, UniProt P13726). Description: Inhibition of tissue factor procoagulant activity in LPS-stimulated human THP1 cells preincubated for 1 hr before LPS addition measured after 5 hrs. Type of assay: cell-based, THP-1. The gist of the method:
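THP-1 cells grown in RPMI-1640 with 10% heat-inactivated FCS, 37 °C, 5% CO2. Cells at 1 × 10⁶/mL pretreated 1 h with compound or 0.1% DMSO vehicle, then given 500 ng/mL LPS for 5 h. Cells were pelleted, resuspended, frozen/thawed three times, and the lysate incubated with prothrombin complex plus CaCl₂ (pH 7.3) 15 min at 37 °C. Factor Xa chromogenic substrate (0.5 mM) with EDTA was added and A405 read.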

Tissue factor, sequence (P13726 whole entry): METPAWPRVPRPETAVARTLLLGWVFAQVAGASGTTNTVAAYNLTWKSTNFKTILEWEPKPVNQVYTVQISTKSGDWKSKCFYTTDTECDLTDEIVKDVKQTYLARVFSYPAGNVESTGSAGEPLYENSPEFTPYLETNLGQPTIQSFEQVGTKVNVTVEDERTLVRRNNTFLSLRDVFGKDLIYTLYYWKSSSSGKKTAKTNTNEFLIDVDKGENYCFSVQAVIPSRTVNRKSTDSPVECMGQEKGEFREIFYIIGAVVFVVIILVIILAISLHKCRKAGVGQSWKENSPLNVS

Broadly, the IC50 is the concentration that inhibits the measured activity by half. Read a high IC50 as weaker potency in that assay. `COc1cc2c(cc1O)[C@@H]1Cc3ccc(O)c(OC)c3CN1CC2` [STEPHOLIDINE] had a half-maximal inhibitory concentration (IC50) of 0.105 µM. That is a sub-micromolar value.
